Tests used:
patients with IPF [1] = experiment: Phase 2a trial: treatment-emergent adverse events; format: in vivo, human; conditions: for percentage of patients who have at least one treatment-emergent adverse event / AEs considered to be treatment related / AEs leading to treatment discontinuation / Any AE / Liver function: ALT increase / Liver function: AST increase / Liver function: Liver injury / SAEs considered to be treatment related / SAEs resulting in death / SAEs, grade ≥3: 12 weeks; for AEs considered to be treatment related / AEs leading to treatment discontinuation / Any AE / Liver function: ALT increase / Liver function: AST increase / Liver function: Liver injury / SAEs considered to be treatment related / SAEs resulting in death / SAEs, grade ≥3: n = 18
patients with IPF [2] = experiment: Phase 2a trial: change in forced vital capacity; format: in vivo, human
Summary of the method: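 This was a double-blind, 1:1:1:1 randomized trial of oral 30 mg QD, 30 mg BID or 60 mg QD against placebo QD for 12 weeks on standard of care. Spirometry to 2019 ATS/ERS criteria, on central SpiroSphere devices or on unchanged local equipment, was done at baseline and week 12. Analysis used ANCOVA (treatment fixed, baseline covariate) with multiple imputation for missing week-12 data, two-sided, intent-to-treat.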

patients with IPF [3] = experiment: Phase 2a trial: acute exacerbations of IPF and days hospitalized; format: in vivo, human; conditions: 60 mg QD
Summary of the method: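 Acute IPF exacerbations, and days in hospital after each, were recorded from week 0 through week 12 in IPF patients. Patients received oral dosing (30 mg QD, 30 mg BID or 60 mg QD) or placebo QD alongside standard of care. Adverse events were monitored throughout treatment and for 1 week after the last dose.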

[4] = Pharmacokinetics of rentosertib in blood plasma of patients with IPF; format: in vivo, human
serum proteins = experiment: Olink Explore 3072 proteomic profiling of patient serum; format: in vivo, human; conditions: for number of serum proteins significantly changing with treatment: Benjamini–Hochberg-adjusted P value <0.1
Summary of the method: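 Serum was sampled at baseline and weeks 2, 4, 8 and 12 and profiled on the Olink Explore 3072 panel as NPX. Dose effects were fitted per protein with a generalized linear mixed model: NPX ~ treatment + visit + treatment:visit + (1|patient). Baseline-to-week-12 change was tested by two-sided paired t-test. P values were BH-adjusted, with significance at adjusted P < 0.1.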

healthy individuals = conditions: phase 0 and 1 trials; cited from earlier work

CC(C)n1cnc(-c2ccc(F)cc2)c1-c1ncc(C(=O)Nc2ccc(N3CCN(C)CC3)cc2)[nH]1 [rentosertib]
TEAE: alanine aminotransferase (ALT) increase (patients with IPF [1]; 30 mg BID, 1 patient): 5.6%
treatment-related SAEs (patients with IPF [1]; 30 mg BID, 2/18): 11.1%
TEAE: diarrhea (patients with IPF [1]; 30 mg BID, 3 patients): 16.7%
treatment discontinued for AEs due to liver injury or dysfunction (patients with IPF [1]; 30 mg BID, 4/18): 22.2%
TEAE: hepatic function abnormal (patients with IPF [1]; 30 mg BID, 4 patients): 22.2%
TEAE: hypokalemia (patients with IPF [1]; 30 mg BID, 5 patients): 27.8%
Treatment-related AEs (patients with IPF [1]; 30 mg BID, 11/18): 61.1%
percentage of patients who have at least one treatment-emergent adverse event (patients with IPF [1]; 30 mg BID, n = 15/18): 83.3%
AEs considered to be treatment related (patients with IPF [1]; 30 mg BID): 11 (61.1) no. (%)
AEs leading to treatment discontinuation (patients with IPF [1]; 30 mg BID): 5 (27.8) no. (%)
Any AE (patients with IPF [1]; 30 mg BID): 15 (83.3) no. (%)
Liver function: ALT increase (patients with IPF [1]; 30 mg BID): 0 (0) no. (%)
Liver function: AST increase (patients with IPF [1]; 30 mg BID): 0 (0) no. (%)
Liver function: Liver injury (patients with IPF [1]; 30 mg BID): 2 (11.1) no. (%)
SAEs considered to be treatment related (patients with IPF [1]; 30 mg BID): 2 (11.1) no. (%)
SAEs resulting in death (patients with IPF [1]; 30 mg BID): 1 (5.6) no. (%)
SAEs, grade ≥3 (patients with IPF [1]; 30 mg BID): 4 (22.2) no. (%)
treatment discontinued for AEs due to liver injury or dysfunction (patients with IPF [1]; 30 mg QD, 0/18): 0%
safety and tolerability, overall (patients with IPF [1]; 30 mg QD, 30 mg BID and 60 mg QD over 12 weeks): safe and well tolerated
treatment-related SAEs (patients with IPF [1]; 30 mg QD, 1/18): 5.6%
TEAE: alanine aminotransferase (ALT) increase (patients with IPF [1]; 30 mg QD, 1 patient): 5.6%
TEAE: diarrhea (patients with IPF [1]; 30 mg QD, 2 patients): 11.1%
TEAE: hepatic function abnormal (patients with IPF [1]; 30 mg QD, 2 patients): 11.1%
TEAE: hypokalemia (patients with IPF [1]; 30 mg QD, 3 patients): 16.7%
Treatment-related AEs (patients with IPF [1]; 30 mg QD, 9/18): 50.0%
percentage of patients who have at least one treatment-emergent adverse event (patients with IPF [1]; 30 mg QD, n = 13/18): 72.2%
AEs considered to be treatment related (patients with IPF [1]; 30 mg QD): 9 (50.0) no. (%)
AEs leading to treatment discontinuation (patients with IPF [1]; 30 mg QD): 1 (5.6) no. (%)
Any AE (patients with IPF [1]; 30 mg QD): 13 (72.2) no. (%)
Liver function: ALT increase (patients with IPF [1]; 30 mg QD): 0 (0) no. (%)
Liver function: AST increase (patients with IPF [1]; 30 mg QD): 0 (0) no. (%)
Liver function: Liver injury (patients with IPF [1]; 30 mg QD): 0 (0) no. (%)
SAEs considered to be treatment related (patients with IPF [1]; 30 mg QD): 1 (5.6) no. (%)
SAEs resulting in death (patients with IPF [1]; 30 mg QD): 0 (0) no. (%)
SAEs, grade ≥3 (patients with IPF [1]; 30 mg QD): 2 (11.1) no. (%)
TEAE: alanine aminotransferase (ALT) increase (patients with IPF [1]; 60 mg QD): 33.3%
treatment-related SAEs (patients with IPF [1]; 60 mg QD, 2/18): 11.1%
treatment discontinued for AEs due to liver injury or dysfunction (patients with IPF [1]; 60 mg QD, 3/18): 17%
TEAE: diarrhea (patients with IPF [1]; 60 mg QD, 5 patients): 27.8%
percentage of patients who have at least one treatment-emergent adverse event (patients with IPF [1]; 60 mg QD, n = 15/18): 83.3%
AEs considered to be treatment related (patients with IPF [1]; 60 mg QD): 14 (77.8) no. (%)
AEs leading to treatment discontinuation (patients with IPF [1]; 60 mg QD): 4 (22.2) no. (%)
Any AE (patients with IPF [1]; 60 mg QD): 15 (83.3) no. (%)
Liver function: ALT increase (patients with IPF [1]; 60 mg QD): 1 (5.6) no. (%)
Liver function: AST increase (patients with IPF [1]; 60 mg QD): 1 (5.6) no. (%)
Liver function: Liver injury (patients with IPF [1]; 60 mg QD): 1 (5.6) no. (%)
SAEs considered to be treatment related (patients with IPF [1]; 60 mg QD): 2 (11.1) no. (%)
SAEs resulting in death (patients with IPF [1]; 60 mg QD): 0 (0) no. (%)
SAEs, grade ≥3 (patients with IPF [1]; 60 mg QD): 7 (38.9) no. (%)
Treatment-related AEs (patients with IPF [1]; 60 mg QD, 14/18): 77.8%
Absolute change in FVC from baseline after 12 weeks, mean (95% CI) (patients with IPF [2]; 30 mg BID): +19.7 ml
Absolute change in FVC from baseline after 12 weeks, mean (95% CI) (patients with IPF [2]; 30 mg QD): -27.0 mL
Absolute change in FVC from baseline after 12 weeks, mean (95% CI) (patients with IPF [2]; 60 mg QD): +98.4 ml
Change in FVC - No SOC: FVC change from baseline (95% CI) (patients with IPF [2]; 60 mg QD, 12 weeks, not concurrently taking SOC antifibrotic therapy): +187.8 mL
Number of days hospitalized for acute IPF exacerbations, Mean (SD) (patients with IPF [3]): 23.3 days
patients who experienced acute exacerbation of IPF (AE-IPF) (patients with IPF [3]; three patients): 16.7%
AUC0–t, arithmetic mean ([4]; 30 mg BID, week 0 (first dose)): 315 h/ng/mL
AUC0–t, arithmetic mean ([4]; 30 mg BID, week 12 (EOT)): 1,390 h ng^−1 ml^−1
time of peak plasma concentration after administration ([4]; 30 mg QD, 30 mg BID, 60 mg QD, single and multiple doses): 1 h
AUC0–t, arithmetic mean ([4]; 30 mg QD, week 0 (first dose)): 553 h/ng/mL
AUC0–t, arithmetic mean ([4]; 30 mg QD, week 12 (EOT)): 788 h/ng/mL
AUC0–t, arithmetic mean ([4]; 60 mg QD, week 0 (first dose)): 1,630 h ng^−1 ml^−1
AUC0–t, arithmetic mean ([4]; 60 mg QD, week 12 (EOT)): 3,450 h ng^−1 ml^−1
drug accumulation ([4]; by week 12): no obvious drug accumulation
steady state achieved ([4]; multiple doses): 2 week
number of significantly altered proteins from baseline to week 12 (serum proteins; 30 mg BID): 39
number of significantly altered proteins from baseline to week 12 (serum proteins; 30 mg QD): 0
number of significantly altered proteins from baseline to week 12 (serum proteins; 60 mg QD): 115
number of serum proteins significantly changing with treatment (serum proteins; week 2, linear regression): 20
number of serum proteins significantly changing with treatment (serum proteins; week 4, linear regression): 82
number of serum proteins significantly changing with treatment (serum proteins; week 12, linear regression): 192
pharmacokinetic (PK) profile, overall (healthy individuals): favorable pharmacokinetic (PK) profile
safety and tolerability, overall (healthy individuals): safe and well tolerated
